In ChEMBL document CHEMBL4130549, “Synthesis and bioactivities study of new antibacterial peptide mimics: The dialkyl cationic amphiphiles” (Eur J Med Chem, 2018):
Active and inactive are the calls of the source. No cut-off for these calls is given here.

Legend:
Klebsiella pneumoniae [1] = assay: Antibacterial activity against carbapenemase-producing Klebsiella pneumoniae after 16 to 20 hrs by broth microdilution method; type: functional
Summary of the method: (§1)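 Broth microdilution per CLSI in cation-adjusted Mueller-Hinton broth; 4-6 h cultures (~10⁸ CFU/mL) diluted to ~10⁶ CFU/mL and mixed 1:1 with twofold dilutions of water-dissolved compound (256 to 0.5 µg/mL). Incubated 16-20 h at 37 °C; MIC read visually. Each concentration run in duplicate, whole experiment repeated at least twice. MRSA, KPC and NDM-1 strains were clinical isolates.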

Staphylococcus aureus [2] = assay: Bactericidal activity against methicillin-resistant Staphylococcus aureus after 20 to 24 hrs in presence of 50% blood by broth microdilution method; type: functional, organism-based
Summary of the method: (§2)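 MRSA at 10⁵ CFU/mL in 50% Mueller-Hinton broth plus 50% sheep serum, plasma or defibrinated whole blood. Serum and plasma were separated by centrifugation at 3,500 rpm for 10 min. Aqueous compound dilutions (512–4 µg/mL before mixing) were combined 1:3 with the suspension and incubated 20-24 h at 37 °C. Wells were plated on Mueller-Hinton agar for a further 20-24 h; MBC was taken as no colonies.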

Klebsiella pneumoniae [3] = assay: Antibacterial activity against carbapenemase-producing Klebsiella pneumoniae isolate K3 after 16 to 20 hrs by broth microdilution method; type: functional; summary of the method: as §1
Staphylococcus aureus [4] = assay: Induction of cytoplasmic membrane depolarization in Staphylococcus aureus ATCC 29213 at 20 ug/ml measured every 2 mins for 12 mins by diSC35 staining based fluorescence assay; type: functional, organism-based
Summary of the method: (§3)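 Mid-log cells (4–6 h) pelleted, washed and resuspended (~10^8 CFU/mL) in PBS for S. aureus, or in 5 mM HEPES, 5 mM glucose and 100 mM KCl (1:1:1) for E. coli. Preloaded with diSC35 (10 µM, 50 µL), 30 min for S. aureus and 40 min plus EDTA (200 µM, 50 µL) for E. coli. Baseline read 8 min (ex 622/em 670 nm), then compound added to 20 µg/mL final and read every 2 min for 12 min. Water control.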

Escherichia coli [5] = assay: Induction of cytoplasmic membrane depolarization in Escherichia coli ATCC 25922 at 20 ug/ml measured every 2 mins for 12 mins by diSC35 staining based fluorescence assay; type: functional, organism-based; summary of the method: as §3
Escherichia coli [6] = assay: Antibacterial activity against Escherichia coli ATCC 25922 after 16 to 20 hrs by broth microdilution method; type: functional; summary of the method: as §1
Enterobacteriaceae [7] = assay: Antibacterial activity against NDM-1-producing Enterobacteriaceae isolate N3 after 16 to 20 hrs by broth microdilution method; type: functional; summary of the method: as §1
Klebsiella pneumoniae [8] = assay: Antibacterial activity against carbapenemase-producing Klebsiella pneumoniae isolate K8 after 16 to 20 hrs by broth microdilution method; type: functional; summary of the method: as §1
Enterobacteriaceae [9] = assay: Antibacterial activity against NDM-1-producing Enterobacteriaceae after 16 to 20 hrs by broth microdilution method; type: functional; summary of the method: as §1
Staphylococcus aureus [10] = assay: Ratio of MBC for methicillin-resistant Staphylococcus aureus in presence of 50% blood to MBC for methicillin-resistant Staphylococcus aureus; type: functional; summary of the method: as §2
Enterobacteriaceae [11] = assay: Antibacterial activity against NDM-1-producing Enterobacteriaceae isolate N10 after 16 to 20 hrs by broth microdilution method; type: functional; summary of the method: as §1
Escherichia coli [12] = assay: Induction of inner membrane permeabilization in Escherichia coli ATCC 25922 at 20 ug/ml measured every 2 mins for 12 mins by propidium iodide staining based fluorescence assay; type: functional, organism-based
Summary of the method: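 Mid-log cells (~10^8 CFU/mL) pre-incubated with propidium iodide (10 µM, 50 µL), 30 min for S. aureus and 40 min for E. coli. Fluorescence (ex 535/em 617 nm) read for 8 min, then compound added to 20 µg/mL final and monitored every 2 min for 12 min. Water-treated control.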

Enterobacteriaceae [13] = assay: Antibacterial activity against NDM-1-producing Enterobacteriaceae isolate N9 after 16 to 20 hrs by broth microdilution method; type: functional; summary of the method: as §1
Klebsiella pneumoniae [14] = assay: Antibacterial activity against carbapenemase-producing Klebsiella pneumoniae isolate K5 after 16 to 20 hrs by broth microdilution method; type: functional; summary of the method: as §1
Staphylococcus aureus [15] = assay: Antibacterial activity against methicillin-resistant Staphylococcus aureus isolate M6 after 16 to 20 hrs by broth microdilution method; type: functional
Summary of the method: (§4)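 CLSI broth microdilution in cation-adjusted Mueller-Hinton broth. A 4-6 h culture was diluted to about 10⁶ CFU/mL and mixed 1:1 with twofold compound dilutions (256–0.5 µg/mL before mixing) prepared from aqueous stocks. Plates were incubated at 37 °C for 16-20 h. Each concentration was tested in duplicate, and the experiment was repeated at least twice.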

Enterobacteriaceae [16] = assay: Antibacterial activity against NDM-1-producing Enterobacteriaceae isolate N7 after 16 to 20 hrs by broth microdilution method; type: functional; summary of the method: as §1
Enterobacteriaceae [17] = assay: Antibacterial activity against NDM-1-producing Enterobacteriaceae isolate N8 after 16 to 20 hrs by broth microdilution method; type: functional; summary of the method: as §1
Staphylococcus aureus [18] = assay: Antibacterial activity against methicillin-resistant Staphylococcus aureus isolate M2 after 16 to 20 hrs by broth microdilution method; type: functional; summary of the method: as §4
Escherichia coli [19] = assay: Induction of outer membrane permeabilization in Escherichia coli ATCC 25922 at 20 ug/ml measured every 2 mins for 12 mins by NPN staining based fluorescence assay; type: functional, organism-based
Summary of the method: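 Mid-log E. coli (~10^8 CFU/mL) in black plates pre-incubated about 40 min with NPN (10 µM, 50 µL). Baseline read 8 min (ex 350/em 420 nm), then compound added to 20 µg/mL final and fluorescence followed every 2 min for 12 min. Water-treated control.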

Klebsiella pneumoniae [20] = assay: Antibacterial activity against carbapenemase-producing Klebsiella pneumoniae isolate K10 after 16 to 20 hrs by broth microdilution method; type: functional; summary of the method: as §1
Klebsiella pneumoniae [21] = assay: Antibacterial activity against carbapenemase-producing Klebsiella pneumoniae isolate K9 after 16 to 20 hrs by broth microdilution method; type: functional; summary of the method: as §1
[22] = Hemolytic activity in sheep RBC after 1 hr; type: ADME, cell-based, Ovis aries, Erythrocyte; conditions: sheep red blood cells (erythrocytes)
Summary of the method: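 Sheep RBCs suspended at 5% in PBS; 150 µL added to 50 µL compound dilutions (5120 to 10 µg/mL series). Incubated 1 h at 37 °C, then centrifuged; supernatant absorbance read at 540 nm. Lysis (%) = (A−A0)/(Atotal−A0)×100, with untreated 5% RBC as A0 and 0.1% Triton X-100 as total.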

Klebsiella pneumoniae [23] = assay: Antibacterial activity against carbapenemase-producing Klebsiella pneumoniae isolate K7 after 16 to 20 hrs by broth microdilution method; type: functional; summary of the method: as §1
Staphylococcus aureus [24] = assay: Antibacterial activity against methicillin-resistant Staphylococcus aureus isolate M9 after 16 to 20 hrs by broth microdilution method; type: functional; summary of the method: as §4
Staphylococcus aureus [25] = assay: Antibacterial activity against methicillin-resistant Staphylococcus aureus isolate M5 after 16 to 20 hrs by broth microdilution method; type: functional; summary of the method: as §4
Staphylococcus aureus [26] = assay: Ratio of MBC for methicillin-resistant Staphylococcus aureus in presence of 50% serum to MBC for methicillin-resistant Staphylococcus aureus; type: functional; summary of the method: as §2
Staphylococcus aureus [27] = assay: Bactericidal activity against methicillin-resistant Staphylococcus aureus after 20 to 24 hrs in presence of 50% plasma by broth microdilution method; type: functional, organism-based; summary of the method: as §2
Staphylococcus aureus [28] = assay: Antibacterial activity against methicillin-resistant Staphylococcus aureus isolate M3 after 16 to 20 hrs by broth microdilution method; type: functional; summary of the method: as §4
Staphylococcus aureus [29] = assay: Antibacterial activity against methicillin-resistant Staphylococcus aureus isolate M7 after 16 to 20 hrs by broth microdilution method; type: functional; summary of the method: as §4
Staphylococcus aureus [30] = assay: Bactericidal activity against methicillin-resistant Staphylococcus aureus after 20 to 24 hrs by broth microdilution method; type: functional
Summary of the method: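 For MBC, 20 µL from wells of the broth microdilution MIC plate showing little or no turbidity was plated on agar and incubated 20-24 h at 37 °C. MBC was the lowest concentration giving no colonies.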

Structure (SMILES)	MIC (Klebsiella pneumoniae [1]) [µg/mL]	Activity (Staphylococcus aureus [2])	MIC (Klebsiella pneumoniae [3]) [µg/mL]	Activity (Staphylococcus aureus [4])	Activity (Escherichia coli [5])	MIC (Escherichia coli [6]) [µg/mL]	MIC (Enterobacteriaceae [7]) [µg/mL]	MIC (Klebsiella pneumoniae [8]) [µg/mL]	MIC (Enterobacteriaceae [9]) [µg/mL]	Ratio (Staphylococcus aureus [10])	MIC (Enterobacteriaceae [11]) [µg/mL]	Activity (Escherichia coli [12])	MIC (Enterobacteriaceae [13]) [µg/mL]	MIC (Klebsiella pneumoniae [14]) [µg/mL]	MIC (Staphylococcus aureus [15]) [µg/mL]	MIC (Enterobacteriaceae [16]) [µg/mL]	MIC (Enterobacteriaceae [17]) [µg/mL]	MIC (Staphylococcus aureus [18]) [µg/mL]	Activity (Escherichia coli [19])	MIC (Klebsiella pneumoniae [20]) [µg/mL]	also measured
CCCCCCCCCN(CCCCCCCCC)C(=O)[C@@H](N)CCCN=C(N)N.Cl.Cl.Cl	4	inactive	4	Active	Active	2	4	4	4	8 - 16	4	Active	4	4	2	2	2	1	Active	4	MIC (Klebsiella pneumoniae [21]): 4 µg/mL; HC50 at 1 h [22]: 119 µg/mL; MIC (Klebsiella pneumoniae [23]): 4 µg/mL; MIC (Staphylococcus aureus [24]): 2 µg/mL; MIC (Staphylococcus aureus [25]): 2 µg/mL; Ratio (Staphylococcus aureus [26]): 1 - 2; Activity (Staphylococcus aureus [27]): Active; MIC (Staphylococcus aureus [28]): 1 µg/mL; MIC (Staphylococcus aureus [29]): 2 µg/mL; MBC (Staphylococcus aureus [30]): 4 to 8 µg/mL
CCCCCCCCCCN(CCCCCCCCCC)C(=O)[C@@H](N)CCCCN.Cl.Cl	2	inactive	4	Active	Active	2	4	2	4	8 - 16	4	Active	4	4	1	4	4	1	Active	4	MIC (Klebsiella pneumoniae [21]): 4 µg/mL; HC50 at 1 h [22]: 98 µg/mL; MIC (Klebsiella pneumoniae [23]): 4 µg/mL; MIC (Staphylococcus aureus [24]): 1 µg/mL; MIC (Staphylococcus aureus [25]): 2 µg/mL; Ratio (Staphylococcus aureus [26]): 1 - 2; Activity (Staphylococcus aureus [27]): Active; MIC (Staphylococcus aureus [28]): 2 µg/mL; MIC (Staphylococcus aureus [29]): 1 µg/mL; MBC (Staphylococcus aureus [30]): 4 to 8 µg/mL
